Assays:
Type in all cases: functional
Felis catus [1] = assay: Tested for the percent change in blood pressure after administration in cat
How it was run: (§1)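 Cats 2-4 kg, either sex, anesthetized with pentobarbital sodium 30 mg/kg ip, pretreated with atropine sulfate 0.2 mg/kg iv. Compounds in saline given as iv bolus via femoral catheter. Blood pressure and heart rate recorded. Right cardioaccelerator nerve stimulated at 2 Hz, 5-ms pulses, 20–25 V supramaximal; inhibition of the positive chronotropic response measured, with ED50 calculated. Haloperidol 100 µg/kg iv given beforehand for blockade.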

Felis catus [2] = assay: Tested for the change in heart rate after administration in cat; how it was run: as §1
Felis catus [3] = species: Felis catus; assay: Tested for the inhibition of cardioaccelerator nerves in cat; conditions: read-out: ID50 (the source's name); how it was run: as §1
[4] = Tested for the ratio between rat rotation and the potency to apomorphine
How it was run: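 Rats with unilateral substantia nigra 6-hydroxydopamine lesions (6 µg in 3 µl). HCl salts in saline given sc, screened at 2 mg/kg; contralateral turns recorded automatically for at least 1 h as turns per hour. Dose-response curves used 4-5 animals; potency ratio to apomorphine with 95% CI calculated over 60 min after dosing.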

Rattus norvegicus [5] = species: Rattus norvegicus; assay: Tested for the alteration in rat CNS transmitter synthesis by […] of 5-HTP from olfactory tubercle; set-up: concentration or dose not given beside the values
How it was run: (§2)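 Rat in vivo synthesis-index model (Carlsson): test compound 4.0 mg/kg sc given 30 min before GBL 750 mg/kg ip in distilled water; apomorphine 4.0 mg/kg sc 5 min before GBL. Five min after GBL, NSD 1015 100 mg/kg ip in saline; decapitation 30 min later. Dopa in caudate nucleus and 5-HTP in olfactory tubercle measured, expressed as percent of saline+GBL control; p < 0.05 criterion.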

Rattus norvegicus [6] = species: Rattus norvegicus; assay: Tested for the alteration in rat CNS transmitter synthesis by […] of Dopa from caudate nucleus; set-up: concentration or dose not given beside the values; how it was run: as §2

COc1ccc(OC)c2c1CC(N(C)C)C2
BP change (Felis catus [1]): 51.8%
HR (Felis catus [2]): 3.2 beats min-1
ED50 (Felis catus [3]): 1.16 µmol/kg
Ratio [4]: 0.019

CCCN(CCC)C1Cc2c(OC)ccc(OC)c2C1
BP change (Felis catus [1]): -16.6%
Control (Rattus norvegicus [5]): 51.5%
HR (Felis catus [2]): -6.4 beats min-1
Control (Rattus norvegicus [6]): 31.8%
ED50 (Felis catus [3]): 0.107 µmol/kg
Ratio [4]: 0.13

CNC1CCc2c(OC)ccc(OC)c2C1 (configuration not stated)
Control (Rattus norvegicus [5]): 33.2%
Control (Rattus norvegicus [6]): 103.8%
Ratio [4]: 3.9

CN1CCc2cccc3c2[C@H]1Cc1ccc(O)c(O)c1-3 [APOMORPHINE]
Control (Rattus norvegicus [6]): 18.3%
ED50 (Felis catus [3]): 0.103 µmol/kg
Ratio [4]: 1

COc1ccc(OC)c2c1CC(N)C2
BP change (Felis catus [1]): 6.3%
Control (Rattus norvegicus [5]): 109.7%
HR (Felis catus [2]): 0 beats min-1
Control (Rattus norvegicus [6]): 94%
ED50 (Felis catus [3]): 1.55 µmol/kg
Ratio [4]: 8.7

CNC1Cc2c(OC)ccc(OC)c2C1
BP change (Felis catus [1]): 28.1%
Control (Rattus norvegicus [5]): 94.7%
HR (Felis catus [2]): 2.5 beats min-1
Control (Rattus norvegicus [6]): 67.9%
ED50 (Felis catus [3]): 1.23 µmol/kg
Ratio [4]: 8.2

CCCNC1Cc2c(OC)ccc(OC)c2C1
BP change (Felis catus [1]): 0.7%
Control (Rattus norvegicus [5]): 104.7%
HR (Felis catus [2]): -3.2 beats min-1
Control (Rattus norvegicus [6]): 79.1%
ED50 (Felis catus [3]): 1.1 µmol/kg
Ratio [4]: 7.4

COc1ccc(OC)c2c1CC(NC(C)C)C2
BP change (Felis catus [1]): 3.8%
HR (Felis catus [2]): 0 beats min-1
ED50 (Felis catus [3]): 1.1 µmol/kg

— ChEMBL document CHEMBL1122098, “2-Amino-4,7-dimethoxyindan derivatives: synthesis and assessment of dopaminergic and cardiovascular actions” (1982)
